Experiments:
[1] = biological target: Nuclear receptor subfamily 1 group I member 3 (Mus musculus, UniProt O35627, H213A); settings: HEK293, mouse, read-out: Activity
[2] = biological target: T1, Nuclear receptor subfamily 1 group I member 3 (Mus musculus, UniProt O35627, L253F); assay: Effect on nuclear co-repressor receptor binding to mouse CAR L253F mutant […] at 10 uM by yeast two-hybrid assay; format: cell-based; settings: read-out: Activity
How it was run: (§1)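 Yeast expressing wild-type or mutant mouse CAR LBD plus NCoR, selected on SD plates lacking leucine and tryptophan. Pooled colonies treated with DMSO or compound for 3.5 h. β-Galactosidase activity normalized to cell density. Reference is 10 µM androstenol (=100). Mean ± SD of two independent determinations, each in triplicate.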

[3] = biological target: Nuclear receptor subfamily 1 group I member 3 (Mus musculus, UniProt O35627, I252L); settings: HEK293, mouse, read-out: Activity
Chain of Nuclear receptor subfamily 1 group I member 3 (Mus musculus, UniProt O35627, I252L) (O35627 whole entry I252L): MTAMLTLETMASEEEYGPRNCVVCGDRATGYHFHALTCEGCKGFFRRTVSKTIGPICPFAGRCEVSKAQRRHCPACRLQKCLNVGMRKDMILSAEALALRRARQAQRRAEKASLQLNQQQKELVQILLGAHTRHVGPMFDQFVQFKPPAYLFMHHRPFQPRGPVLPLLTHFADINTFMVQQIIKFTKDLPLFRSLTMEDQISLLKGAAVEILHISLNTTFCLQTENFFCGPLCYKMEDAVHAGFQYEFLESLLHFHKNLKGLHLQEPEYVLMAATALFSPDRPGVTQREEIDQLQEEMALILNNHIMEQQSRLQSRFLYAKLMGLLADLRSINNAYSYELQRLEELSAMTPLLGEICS

[4] = biological target: T2, Nuclear receptor subfamily 1 group I member 3 (Mus musculus, UniProt O35627, F171L); settings: HEK293, mouse
T2 sequence (O35627 whole entry F171L): as the sequence (O35627 whole entry I252L) above, with F171L, L252I counted along it

[5] = biological target: T3, Nuclear receptor subfamily 1 group I member 3 (Mus musculus, UniProt O35627, N175A); settings: HEK293, mouse, read-out: Activity
T3 sequence (O35627 whole entry N175A): as the sequence (O35627 whole entry I252L) above, with N175A, L252I counted along it

[6] = biological target: Nuclear receptor subfamily 1 group I member 3 (Mus musculus, UniProt O35627, T350M); settings: HEK293, mouse, read-out: Activity
Chain of Nuclear receptor subfamily 1 group I member 3 (Mus musculus, UniProt O35627, T350M) (O35627 whole entry T350M): as the sequence (O35627 whole entry I252L) above, with L252I, T350M counted along it

[7] = biological target: T4, Nuclear receptor subfamily 1 group I member 3 (Mus musculus, UniProt O35627); assay: Activation of mouse CAR
T4 sequence (O35627 whole entry): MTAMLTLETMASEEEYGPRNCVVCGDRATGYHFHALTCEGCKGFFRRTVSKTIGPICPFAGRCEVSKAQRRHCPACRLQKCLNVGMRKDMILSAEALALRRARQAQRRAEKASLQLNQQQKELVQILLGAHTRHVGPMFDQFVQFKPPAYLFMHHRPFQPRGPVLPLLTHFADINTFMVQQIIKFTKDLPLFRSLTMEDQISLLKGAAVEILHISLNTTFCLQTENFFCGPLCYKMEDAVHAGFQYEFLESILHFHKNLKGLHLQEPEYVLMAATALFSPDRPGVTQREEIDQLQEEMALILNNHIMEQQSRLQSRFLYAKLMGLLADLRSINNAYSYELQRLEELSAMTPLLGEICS
How it was run: (§2)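 GAL4-DBD fused to mouse CAR LBD (residues 118-358), wild-type or point mutant, cotransfected with UASx4-tk-luc reporter and pCMVβ into HEK293 cells. Cells were exposed to final 1 µM, 2 µM or 10 µM test chemical, or 0.1% v/v DMSO, for 24 h after transfection. Luciferase was normalized to β-galactosidase and set against empty GAL4 vector (=1.0). Mean ± standard deviation, three independent experiments.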

[8] = biological target: T3, Nuclear receptor subfamily 1 group I member 3; assay: Decrease in mouse CAR N175A mutant activation expressed in HEK293 cells at 10 uM by mammalian one-hybrid assay; format: cell-based; settings: read-out: Activity
How it was run: as §2

[9] = biological target: Nuclear receptor subfamily 1 group I member 3 (Mus musculus, UniProt O35627, F171A); assay: Enhancement of nuclear co-repressor receptor binding to mouse CAR F171A mutant […] at 10 uM by yeast two-hybrid assay; format: cell-based
Chain of Nuclear receptor subfamily 1 group I member 3 (Mus musculus, UniProt O35627, F171A) (O35627 whole entry F171A, the tested form may be a part): as the sequence (O35627 whole entry I252L) above, with F171A, L252I counted along it
How it was run: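 Yeast two-hybrid assay. Yeast co-expressing wild-type or mutant mouse CAR LBD and the NCoR partner were selected on SD plates lacking leucine and tryptophan. Pooled, amplified colonies were treated with DMSO or test chemical for 3.5 h. β-galactosidase activity was normalized to cell density and referenced to the 10 µM androstenol interaction (=100). Mean ± standard deviation of two determinations, each in triplicate.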

[10] = biological target: T5, Nuclear receptor subfamily 1 group I member 3 (Mus musculus, UniProt O35627, S251L); assay: Decrease in nuclear co-repressor receptor binding to mouse CAR S251L mutant […] at 10 uM by yeast two-hybrid assay; format: cell-based; parameters: scale not given: the % may be the effect or the level left
T5 sequence (O35627 whole entry S251L): as the sequence (O35627 whole entry I252L) above, with S251L, L252I counted along it

[11] = biological target: Nuclear receptor subfamily 1 group I member 3 (Mus musculus, UniProt O35627, Y336A); assay: Decrease in steroid receptor coactivator 1 binding to mouse CAR Y336A mutant […] at 10 uM by yeast two-hybrid assay; format: cell-based; settings: read-out: Activity
Chain of Nuclear receptor subfamily 1 group I member 3 (Mus musculus, UniProt O35627, Y336A) (O35627 whole entry Y336A): as the sequence (O35627 whole entry I252L) above, with L252I, Y336A counted along it
How it was run: as §1, with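 “SRC-1,” for “NCoR,”, “wild-type CAR + SRC-1 with DMSO” for “10 µM androstenol”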

[12] = biological target: T5, Nuclear receptor subfamily 1 group I member 3; settings: HEK293, mouse, read-out: Activity
[13] = biological target: T2, Nuclear receptor subfamily 1 group I member 3; assay: Decrease in nuclear co-repressor receptor binding to mouse CAR F171L mutant […] at 10 uM by yeast two-hybrid assay; format: cell-based; parameters: scale not given: the % may be the effect or the level left
How it was run: as §1

[14] = biological target: Nuclear receptor subfamily 1 group I member 3 (Mus musculus, UniProt O35627, T350A); settings: HEK293, mouse, read-out: Activity
Chain of Nuclear receptor subfamily 1 group I member 3 (Mus musculus, UniProt O35627, T350A) (O35627 whole entry T350A): as the sequence (O35627 whole entry I252L) above, with L252I, T350A counted along it

[15] = biological target: Nuclear receptor subfamily 1 group I member 3 (Mus musculus, UniProt O35627, L212A); assay: Enhancement of steroid receptor co-activator 1 binding to mouse CAR L212A mutant […] at 10 uM by yeast two-hybrid assay; format: cell-based
Chain of Nuclear receptor subfamily 1 group I member 3 (Mus musculus, UniProt O35627, L212A) (O35627 whole entry L212A): as the sequence (O35627 whole entry I252L) above, with L212A, L252I counted along it

[16] = biological target: T1, Nuclear receptor subfamily 1 group I member 3; settings: HEK293, mouse, read-out: Activity
[17] = biological target: T6, mouse CAR (NR1I3), wild type (Mus musculus, UniProt O35627); assay: Activation of wild type mouse CAR expressed in HEK293 cells at 10 uM by mammalian one-hybrid assay; format: cell-based; settings: HEK293 cells expressing wild type mouse CAR, read-out: FC
T6 sequence (O35627 whole entry): T4 sequence (O35627 whole entry)
How it was run: (§3)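 GAL4 DBD fused to mouse CAR LBD (residues 118-358), wild type or point mutant, cotransfected with UASx4-tk-luc reporter and pCMVβ into HEK293 cells. Cells cultured with DMSO (0.1% v/v) or compound (final 1, 2 or 10 µM). Lysed 24 h post-transfection. Luciferase normalized to β-galactosidase, expressed relative to empty GAL4 vector (=1.0). Mean ± SD, three independent experiments.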

[18] = biological target: T2, Nuclear receptor subfamily 1 group I member 3; assay: Decrease in mouse CAR F171L mutant activation expressed in HEK293 cells at 10 uM by mammalian one-hybrid assay; format: cell-based; settings: read-out: Activity
How it was run: as §3

[19] = biological target: T4, Nuclear receptor subfamily 1 group I member 3; assay: Activation of wild type mouse CAR expressed in HEK293 cells at 2 uM by mammalian one-hybrid assay; format: cell-based; settings: hek293, 2 µM
How it was run: as §2

T1 sequence (O35627 whole entry L253F, the tested form may be a part): as the sequence (O35627 whole entry I252L) above, with L252I, L253F counted along it
Chain of Nuclear receptor subfamily 1 group I member 3 (Mus musculus, UniProt O35627, H213A) (O35627 whole entry H213A): as the sequence (O35627 whole entry I252L) above, with H213A, L252I counted along it

| inhibition at 10 µM [1] [%] | inhibition at 10 µM [6] [%] | Activity [7] | inhibition at 10 µM [8] [%] | SMILES | activity at 10 µM [2] [%] | inhibition at 10 µM [3] [%] | activity at 10 µM [4] [%] | inhibition at 10 µM [5] [%] | Activity [9] | Activity [10] | inhibition at 10 µM [11] [%] | inhibition at 10 µM [12] [%] | Activity [13] | inhibition at 10 µM [14] [%] | Activity [15] | inhibition at 10 µM [16] [%] | fold induction at 10 µM [17] | inhibition at 10 µM [18] [%] | Activity [19] [%] |
| --- | --- | --- | --- | --- | --- | --- | --- | --- | --- | --- | --- | --- | --- | --- | --- | --- | --- | --- | --- |
| 50 | 50 | Active | < 50 | COc1ccc(C(=O)CCCc2ccccc2)cc1 | < 50 | 50 | < 50 | ≥ 50 | >= 50% | >= 50% | ≥ 50 |  |  |  |  |  |  |  |  |
| 50 | < 50 | Active | 50 | COc1ccccc1CC(CC(=O)Cc1ccccc1)OC (centres undefined) |  | < 50 |  | ≥ 50 |  | >= 50% |  | < 50 | >= 50% | 50 | > 150% | ≥ 50 | 2 |  |  |

More lines, now with the values behind:

| SMILES | inhibition at 10 µM [1] [%] | inhibition at 10 µM [6] [%] | Activity [7] | inhibition at 10 µM [8] [%] | activity at 10 µM [2] [%] | inhibition at 10 µM [3] [%] | activity at 10 µM [4] [%] | inhibition at 10 µM [5] [%] | Activity [9] | Activity [10] | inhibition at 10 µM [11] [%] | inhibition at 10 µM [12] [%] | Activity [13] | inhibition at 10 µM [14] [%] | Activity [15] | inhibition at 10 µM [16] [%] | fold induction at 10 µM [17] | inhibition at 10 µM [18] [%] | Activity [19] [%] |
| --- | --- | --- | --- | --- | --- | --- | --- | --- | --- | --- | --- | --- | --- | --- | --- | --- | --- | --- | --- |
| Clc1cnc(Oc2ccc(Oc3ncc(Cl)cc3Cl)cc2)c(Cl)c1 |  |  |  |  |  |  |  |  |  |  |  |  |  |  |  |  | 2 |  |  |
| C[C@]12CC[C@@H](O)C[C@@H]1CC[C@@H]1[C@@H]2CC[C@]2(C)C=CC[C@@H]12 [ANDROSTENOL] |  |  |  |  |  | < 50 | < 50 | ≥ 50 |  | >= 50% |  |  | >= 50% |  |  | ≥ 50 |  | < 50 |  |
| Clc1ccccc1C(c1ccccc1)(c1ccccc1)n1ccnc1 [CLOTRIMAZOLE] |  |  |  |  |  |  |  |  |  |  |  |  |  |  |  |  |  |  | 40 |
| COc1ccc(C(c2ccc(OC)cc2)C(Cl)(Cl)Cl)cc1 [METHOXYCHLOR] |  |  |  |  | < 50 | 50 |  | ≥ 50 | >= 50% | >= 50% | ≥ 50 | < 50 |  | 50 | >= 50% |  |  | < 50 | 40 |
